Source: ChEMBL document CHEMBL1132497, “Synthesis and SAR of adatanserin: novel adamantyl aryl- and heteroarylpiperazines with dual serotonin 5-HT(1A) and 5-HT(2) activity as potential anxiolytic and antidepressant agents” (J Med Chem, 1999)

Tests used:
[1] = biological target: T1, 5-hydroxytryptamine receptor 1A (Rattus norvegicus, UniProt P19327); experiment: Antagonist activity against rat hippocampal tissue 5-hydroxytryptamine 1A receptor; assay type: functional, tissue-based, Hippocampus
T1 sequence (P19327 whole entry): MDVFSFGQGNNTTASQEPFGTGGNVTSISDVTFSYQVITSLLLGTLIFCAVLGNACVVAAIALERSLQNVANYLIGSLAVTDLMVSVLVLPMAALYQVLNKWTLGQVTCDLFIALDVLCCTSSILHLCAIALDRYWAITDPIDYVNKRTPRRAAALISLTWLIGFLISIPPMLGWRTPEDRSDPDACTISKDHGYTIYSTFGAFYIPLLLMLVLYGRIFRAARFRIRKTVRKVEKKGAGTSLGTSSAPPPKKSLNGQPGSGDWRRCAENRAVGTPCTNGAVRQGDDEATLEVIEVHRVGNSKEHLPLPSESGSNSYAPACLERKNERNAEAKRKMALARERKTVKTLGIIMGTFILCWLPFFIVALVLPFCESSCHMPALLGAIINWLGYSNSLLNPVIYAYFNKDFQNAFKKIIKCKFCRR

[2] = biological target: Serotonin 2 (5-HT2) receptor (Rattus norvegicus, UniProt P30994+P08909+P14842); experiment: Inhibitory activity against rat cortical 5-hydroxytryptamine 2 receptor; assay type: protein assay
Method in brief: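 Cortical membranes from male Sprague–Dawley rats, incubated 15 min at 37 °C in 50 mM Tris pH 7.6 with 1.0 nM [3H]ketanserin and a range of drug concentrations. Nonspecific binding defined with 100 μM methysergide. Run by filtration and counting.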

D(2) dopamine receptor = D(2) dopamine receptor (Rattus norvegicus, UniProt P61169); experiment: Inhibitory activity against rat limbic tissue Dopamine receptor D2; assay type: tissue-based, Limbic system
Sequence of D(2) dopamine receptor (P61169 whole entry): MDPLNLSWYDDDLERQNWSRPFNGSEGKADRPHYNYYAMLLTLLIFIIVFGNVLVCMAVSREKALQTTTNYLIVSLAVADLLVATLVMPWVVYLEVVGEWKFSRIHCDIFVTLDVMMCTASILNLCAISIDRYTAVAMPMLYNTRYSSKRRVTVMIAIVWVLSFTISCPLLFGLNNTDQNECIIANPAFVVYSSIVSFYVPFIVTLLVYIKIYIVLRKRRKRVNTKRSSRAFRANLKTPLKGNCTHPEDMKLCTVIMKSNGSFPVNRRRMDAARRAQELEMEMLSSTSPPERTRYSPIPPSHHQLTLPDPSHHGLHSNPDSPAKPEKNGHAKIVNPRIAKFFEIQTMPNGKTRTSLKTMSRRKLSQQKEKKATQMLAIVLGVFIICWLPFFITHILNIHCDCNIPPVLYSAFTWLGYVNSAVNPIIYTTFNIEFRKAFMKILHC
Method in brief: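 Rat limbic membranes, handled as in the 5-HT2 assay: 15 min at 37 °C, 50 mM Tris pH 7.6, drug concentration range. 30 nM ketanserin in all tubes to block 5-HT2 sites. Nonspecific binding defined with 10 μM sulpiride. Filtration and counting.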

[3] = biological target: T2, 5-hydroxytryptamine receptor 1A (Rattus norvegicus) (UniProt P19327); experiment: Inhibitory activity against 5-hydroxytryptamine 1A receptor of rat hippocampal tissue at 1 uM; assay type: tissue-based; conditions: Hippocampus
T2 sequence (whole entry): T1 sequence (P19327 whole entry)

[4] = biological target: D(2) dopamine receptor (Rattus norvegicus) (UniProt P61169); experiment: Inhibitory activity against Dopamine receptor D2 of rat limbic tissue at 1 uM; assay type: tissue-based; conditions: Limbic system
Sequence of D(2) dopamine receptor (Rattus norvegicus) (P61169 whole entry): as above

SMILES | Ki [1] | Ki [2] | Ki (D(2) dopamine receptor) | inhibition [3] | inhibition [4]
Cl.Cl.O=C(NCCCN1CCN(c2ncccn2)CC1)NC12C[C@H]3C[C@@H](C1)C[C@@H](C2)C3 | 7 nM | 1600 nM | > 10000 nM | – | –
CC(C)(CN1CCN(Cc2ccccc2)CC1)NC(=O)C12C[C@H]3C[C@@H](C1)C[C@@H](C2)C3 | – | – | – | 0% | –
COc1ccccc1N1CCN(CCOC(=O)C23C[C@H]4C[C@@H](C2)C[C@@H](C3)C4)CC1.Cl.Cl | 2.5 nM | 712 nM | 13.5 nM | – | –
O=C(OCCN1CCN(C(c2ccc(F)cc2)c2ccc(F)cc2)CC1)C12C[C@H]3C[C@@H](C1)C[C@@H](C2)C3 | – | – | – | 4% | –
Cl.Cl.O=C(NCCCN1CCN(c2ncccn2)CC1)C12CC3CC(CC1C3)C2 | – | 286 nM | – | – | 27%
COc1ccccc1N1CCN(CCOC(=O)NC23C[C@H]4C[C@@H](C2)C[C@@H](C3)C4)CC1 | 40 nM | – | – | – | 95%
Cl.Cl.O=C(NCCCN1CCN(c2ncccn2)CC1)C12C[C@H]3C[C@@H](C1)C[C@@H](C2)C3 | 89 nM | 21 nM | – | – | 6%
Cl.Cl.O=C(NCCN1CCN(c2ncccn2)CC1)C12CC3CC(CC1C3)C2 | 2.4 nM | 262 nM | – | – | 67%
C[C@@H](CN1CCN(c2ncccn2)CC1)NC(=O)C12C[C@H]3C[C@@H](C1)C[C@@H](C2)C3 | – | – | – | 21% | 1%
C[C@H](CN1CCN(Cc2ccccc2)CC1)NC(=O)C12C[C@H]3C[C@@H](C1)C[C@@H](C2)C3 | 37 nM | – | – | – | 14%
CC(C)N(CCN1CCN(c2ncccn2)CC1)C(=O)C12C[C@H]3C[C@@H](C1)C[C@@H](C2)C3 | – | – | – | 36% | –
O=C(NCCN1CCN(c2ncccn2)CC1)NC12C[C@H]3C[C@@H](C1)C[C@@H](C2)C3 | 77 nM | 71 nM | – | – | 72%
CC(C)(CN1CCN(c2ncccn2)CC1)NC(=O)C12C[C@H]3C[C@@H](C1)C[C@@H](C2)C3 | 127 nM | – | – | – | –
COc1ccccc1N1CCN(C[C@@H](C)NC(=O)C23C[C@H]4C[C@@H](C2)C[C@@H](C3)C4)CC1 | 0.22 nM | – | 21.5 nM | – | –
O=C(NCCN1CCN(C(c2ccc(Cl)cc2)c2ccc(Cl)cc2)CC1)NC12C[C@H]3C[C@@H](C1)C[C@@H](C2)C3 | – | – | – | 9% | –
COc1ccccc1N1CCN(CCOC(=O)CC23C[C@H]4C[C@@H](C2)C[C@](C)(C4)C3)CC1 | – | – | – | 86% | 97%
CN(CCN1CCN(c2ncccn2)CC1)C(=O)C12C[C@H]3C[C@@H](C1)C[C@@H](C2)C3 | 60 nM | – | – | – | –
O=C(NCCN1CCN(c2cccc(C(F)(F)F)c2)CC1)C12CC3CC(CC1C3)C2 | – | – | – | 83% | 73%
O=C(OCCCN1CCN(c2ncccn2)CC1)C12C[C@H]3C[C@@H](C1)C[C@@H](C2)C3 | – | – | – | 72% | 33%
O=C(OCCCN1CCN(c2cccc(C(F)(F)F)c2)CC1)C12C[C@H]3C[C@@H](C1)C[C@@H](C2)C3 | – | – | – | 75% | 54%
O=C(NC12C[C@H]3C[C@@H](C1)C[C@@H](C2)C3)OCCN1CCN(c2cccc(Cl)c2)CC1 | 76 nM | – | – | – | 36%
C[C@@]12C[C@@H]3C[C@@H](CC(CC(=O)NCCN4CCN(c5ncccn5)CC4)(C3)C1)C2 | 30 nM | – | – | – | –
O=C(N[C@H](COCc1ccccc1)CN1CCN(Cc2ccccc2)CC1)C12C[C@H]3C[C@@H](C1)C[C@@H](C2)C3 | 62 nM | – | 76 nM | – | –
COc1ccccc1N1CCN(CCCOC(=O)C23CC4C[C@@H](C[C@H]2C4)C3)CC1 | 26 nM | – | – | – | 100%

SMILES | Ki [1] | Ki [2] | Ki (D(2) dopamine receptor) | inhibition [3] | inhibition [4]
C[C@@]12C[C@@H]3C[C@@H](CC(CC(=O)NCCCN4CCN(c5cccc(Cl)c5)CC4)(C3)C1)C2 | – | – | – | 81% | –
C[C@@]12C[C@@H]3C[C@@H](CC(CC(=O)NCCN4CCN(c5cccc(Cl)c5)CC4)(C3)C1)C2 | 38 nM | – | – | – | 40%
Cl.Cl.O=C(NCCN1CCN(c2cccc(Cl)c2)CC1)C12CC3CC(CC1C3)C2 | 0.7 nM | 2.3 nM | – | – | 94%
C[C@@]12C[C@@H]3C[C@@H](CC(CC(=O)OCCCN4CCN(c5cccc(C(F)(F)F)c5)CC4)(C3)C1)C2 | – | – | – | 56% | –
COc1ccccc1N1CCN(CCOC(=O)C23CC4C[C@@H](C[C@H]2C4)C3)CC1 | 4.8 nM | – | – | – | 100%
C[C@@]12C[C@@H]3C[C@@H](CC(CC(=O)OCCN4CCN(c5cccc(Cl)c5)CC4)(C3)C1)C2 | – | – | – | 34% | 19%
Cl.Cl.Cl.O=C(CCN1CCN(c2ncccn2)CC1)NC12C[C@H]3C[C@@H](C1)C[C@@H](C2)C3 | 131 nM | 47 nM | – | – | 14%
COc1ccccc1N1CCN(CCCOC(=O)CC23C[C@H]4C[C@@H](C2)C[C@](C)(C4)C3)CC1 | 17 nM | – | – | – | 95%
O=C(OCCCN1CCN(Cc2ccccc2)CC1)C12C[C@H]3C[C@@H](C1)C[C@@H](C2)C3 | – | – | – | 63% | –
C[C@@]12C[C@@H]3C[C@@H](CC(CC(=O)NCCCN4CCN(c5ncccn5)CC4)(C3)C1)C2 | – | – | – | 68% | 20%
O=C(OCCN1CCN(c2ncccn2)CC1)C12CC3CC(CC1C3)C2 | – | – | – | – | 47%
C[C@@]12C[C@@H]3C[C@@H](CC(CC(=O)OCCCN4CCN(c5cccc(Cl)c5)CC4)(C3)C1)C2 | – | – | – | 58% | –
C[C@@]12C[C@@H]3C[C@@H](CC(CC(=O)OCCN4CCN(c5cccc(C(F)(F)F)c5)CC4)(C3)C1)C2 | – | – | – | 35% | 29%
C[C@@]12C[C@@H]3C[C@@H](CC(CC(=O)OCCN4CCN(c5ncccn5)CC4)(C3)C1)C2 | – | – | – | 72% | 39%
O=C(NC12C[C@H]3C[C@@H](C1)C[C@@H](C2)C3)N1CCN(c2cccc(Cl)c2)CC1 | – | – | – | 0% | –
O=C(NCCCN1CCN(c2cccc(Cl)c2)CC1)C12C[C@H]3C[C@@H](C1)C[C@@H](C2)C3 | 19 nM | – | – | – | 32%
O=C(NCCN1CCN(Cc2ccccc2)CC1)C12C[C@H]3C[C@@H](C1)C[C@@H](C2)C3 | 46 nM | – | – | – | 8%
O=C(N1CCN(c2ncccn2)CC1)C12C[C@H]3C[C@@H](C1)C[C@@H](C2)C3 | – | – | – | 9% | –
O=C(NC12C[C@H]3C[C@@H](C1)C[C@@H](C2)C3)N1CCN(c2ncccn2)CC1 | – | – | – | 3% | –
O=C(OCCCN1CCN(c2cccc(Cl)c2)CC1)C12C[C@H]3C[C@@H](C1)C[C@@H](C2)C3 | – | – | – | 80% | 67%
Cl.Cl.O=C(NCCCN1CCN(c2cccc(Cl)c2)CC1)NC12C[C@H]3C[C@@H](C1)C[C@@H](C2)C3 | 45 nM | 277 nM | – | – | 38%
O=C(NCCN1CCN(c2ccc(Cl)cc2)CC1)C12C[C@H]3C[C@@H](C1)C[C@@H](C2)C3 | 96 nM | – | – | – | –
O=C(NCCN1CCN(c2cccc(Cl)c2)CC1)NC12C[C@H]3C[C@@H](C1)C[C@@H](C2)C3 | 61 nM | 89 nM | – | – | 56%
Cl.Cl.O=C(NCCCN1CCN(c2cccc(Cl)c2)CC1)C12CC3CC(CC1C3)C2 | 10 nM | 4.3 nM | – | – | 31%
